The source made the active and inactive calls. The rule behind the calls is not given here.
Columns and labels:
NCI-H3255 [1] = assay: cells; assay type: functional, cell-based; details: Homo sapiens, NCI-H3255, 72 h
cells [2] = assay type: functional, cell-based; details: Homo sapiens, NCI-H3255GR, 72 h
HCC827 [3] = assay: cells; assay type: functional, cell-based; details: Homo sapiens, HCC827, 72 h
cells [4] = assay type: functional, cell-based; details: Homo sapiens, NCI-H820, 72 h
HCC4006 = assay: cells; assay type: functional, cell-based; details: Homo sapiens, HCC4006, 72 h
PC-9 = assay: cells; assay type: functional, cell-based; details: Homo sapiens, PC-9, 72 h
cells [5] = assay type: functional, cell-based; details: Homo sapiens, NCI-H1781, 72 h
BaF3 [6] = assay: cells; assay type: functional, cell-based; details: Mus musculus, BaF3, 72 h
BaF3 [7] = assay: cells; assay type: functional, cell-based; details: Mus musculus, BaF3, 72 h; remark: listed apart in the source
BaF3 [8] = assay: cells; assay type: functional, cell-based; details: Mus musculus, BaF3, 72 h; remark: listed apart in the source
BaF3 [9] = assay: cells; assay type: functional, cell-based; details: Mus musculus, BaF3, 72 h; remark: listed apart in the source
BaF3 [10] = assay: cells; assay type: functional, cell-based; details: Mus musculus, BaF3, 72 h; remark: listed apart in the source
BaF3 [11] = assay: cells; assay type: functional, cell-based; details: Mus musculus, BaF3, 72 h; remark: listed apart in the source
BaF3 [12] = assay: cells; assay type: functional, cell-based; details: Mus musculus, BaF3, 72 h; remark: listed apart in the source
BaF3 [13] = assay: cells; assay type: functional, cell-based; details: Mus musculus, BaF3, 72 h; remark: listed apart in the source
BaF3 [14] = assay: cells; assay type: functional, cell-based; details: Mus musculus, BaF3, 72 h; remark: listed apart in the source
BaF3 [15] = assay: cells; assay type: functional, cell-based; details: Mus musculus, BaF3, 72 h; remark: listed apart in the source
BaF3 [16] = assay: cells; assay type: functional, cell-based; details: Mus musculus, BaF3, 72 h; remark: listed apart in the source
BaF3 [17] = assay: cells; assay type: functional, cell-based; details: Mus musculus, BaF3, 72 h; remark: listed apart in the source
BaF3 [18] = assay: cells; assay type: functional, cell-based; details: Mus musculus, BaF3, 72 h; remark: listed apart in the source
BaF3 [19] = assay: cells; assay type: functional, cell-based; details: Mus musculus, BaF3, 72 h; remark: listed apart in the source
NCI-H3255GR = assay: Induction of apoptosis in human NCI-H3255GR cells assessed as increase in cleavage of PARP at 1 micromol/L incubated for 72 hrs by Western blotting analysis; assay type: functional, cell-based; details: dose 1.0 µmol/L
NCI-H3255 [20] = assay: Induction of apoptosis in human NCI-H3255 cells assessed as increase in cleavage of PARP at 1 micromol/L incubated for 72 hrs by Western blotting analysis; assay type: functional, cell-based; details: dose 1.0 µmol/L
[21] = molecular target: Receptor tyrosine-protein kinase erbB-3 (Homo sapiens) (UniProt P21860); assay: Inhibition of ERBB3 phosphorylation in human HCC827 cells expressing GFP at 1 to 10000 nmol/L incubated for 12 hrs by Western blotting analysis; assay type: cell-based; details: dose 1-10000 nmol/L
NCI-H3255 [22] = assay: cells; assay type: functional, cell-based; details: Homo sapiens, NCI-H3255, 72 h; remark: listed apart in the source
NCI-H3255 [23] = assay: cells; assay type: functional, cell-based; details: Homo sapiens, NCI-H3255, 72 h; remark: listed apart in the source
NCI-H3255 [24] = assay: cells; assay type: functional, cell-based; details: Homo sapiens, NCI-H3255, 72 h; remark: listed apart in the source
NCI-H3255 [25] = assay: cells; assay type: functional, cell-based; details: Homo sapiens, NCI-H3255, 72 h; remark: listed apart in the source
HCC827 [26] = assay: Antiproliferative activity against human HCC827 cells harboring EGFR Del E746_A750 mutant transfected with GFP assessed as inhibition of cell growth incubated for 72 hrs by MTS assay; assay type: functional, cell-based; details: HCC827, 72 h
Method in brief: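 MTS viable-cell assay (bioreduction to soluble formazan, spectrophotometric read) after 72 h drug exposure; cell numbers set empirically.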

HCC827 [27] = assay: cells; assay type: functional, cell-based; details: Homo sapiens, HCC827, 72 h; remark: listed apart in the source
HCC827 [28] = assay: cells; assay type: functional, cell-based; details: Homo sapiens, HCC827, 72 h; remark: listed apart in the source
HCC827 [29] = assay: cells; assay type: functional, cell-based; details: Homo sapiens, HCC827, 72 h; remark: listed apart in the source
HCC827 [30] = assay: cells; assay type: functional, cell-based; details: Homo sapiens, HCC827, 72 h; remark: listed apart in the source
HCC827 [31] = assay: cells; assay type: functional, cell-based; details: Homo sapiens, HCC827, 72 h; remark: listed apart in the source
HCC827 [32] = assay: Antitumor activity against human HCC827 cells expressing GFP xenografted in nude mouse assessed as inhibition of tumor growth at 10 mg/kg/day, po and measured thrice weekly; assay type: functional, organism-based
Method in brief: (§1)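 Nu/nu mice under 2% isoflurane/oxygen inoculated s.c. in lower-right flank with 5 × 10^6 HCC827-GFP or HCC827-Del/T790M cells in 0.2 mL PBS; randomized at mean tumor 400 to 500 mm3. Daily oral gavage 10 mg/kg/d; caliper volume = length × width² × 0.52; body weight monitored daily; ended when control tumors reached 2000 mm3.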

HCC827 [33] = assay: Antitumor activity against human HCC827 cells expressing EGFR Del/T790M mutant xenografted in nude mouse assessed as inhibition of tumor growth at 10 mg/kg/day, po administered for 95 days and measured thrice weekly; assay type: functional, organism-based; details: time 95.0 day
Method in brief: as §1

NIH3T3 [34] = assay: Inhibition of ERBB2 Ins774YVMA mutant (unknown origin) expressed in mouse NIH3T3 cells assessed as inhibition of ERBB2 phosphorylation at 100 to 10000 nmol/L incubated for 6 hrs by Western blotting analysis; assay type: cell-based; details: dose 100-10000 nmol/L
NIH3T3 [35] = details: Mus musculus, dose 1-10000 nmol/L, time 6.25 hrs
NIH3T3 [36] = details: Mus musculus, dose 1-10000 nmol/L, time 6.25 hrs; remark: listed apart in the source
NIH3T3 [37] = details: Mus musculus, dose 1-10000 nmol/L, time 6.25 hrs; remark: listed apart in the source
HCC827 [38] = details: Homo sapiens, dose 1-10000 nmol/L, time 12.0 hrs

Chain of Receptor tyrosine-protein kinase erbB-3 (Homo sapiens) (P21860 whole entry): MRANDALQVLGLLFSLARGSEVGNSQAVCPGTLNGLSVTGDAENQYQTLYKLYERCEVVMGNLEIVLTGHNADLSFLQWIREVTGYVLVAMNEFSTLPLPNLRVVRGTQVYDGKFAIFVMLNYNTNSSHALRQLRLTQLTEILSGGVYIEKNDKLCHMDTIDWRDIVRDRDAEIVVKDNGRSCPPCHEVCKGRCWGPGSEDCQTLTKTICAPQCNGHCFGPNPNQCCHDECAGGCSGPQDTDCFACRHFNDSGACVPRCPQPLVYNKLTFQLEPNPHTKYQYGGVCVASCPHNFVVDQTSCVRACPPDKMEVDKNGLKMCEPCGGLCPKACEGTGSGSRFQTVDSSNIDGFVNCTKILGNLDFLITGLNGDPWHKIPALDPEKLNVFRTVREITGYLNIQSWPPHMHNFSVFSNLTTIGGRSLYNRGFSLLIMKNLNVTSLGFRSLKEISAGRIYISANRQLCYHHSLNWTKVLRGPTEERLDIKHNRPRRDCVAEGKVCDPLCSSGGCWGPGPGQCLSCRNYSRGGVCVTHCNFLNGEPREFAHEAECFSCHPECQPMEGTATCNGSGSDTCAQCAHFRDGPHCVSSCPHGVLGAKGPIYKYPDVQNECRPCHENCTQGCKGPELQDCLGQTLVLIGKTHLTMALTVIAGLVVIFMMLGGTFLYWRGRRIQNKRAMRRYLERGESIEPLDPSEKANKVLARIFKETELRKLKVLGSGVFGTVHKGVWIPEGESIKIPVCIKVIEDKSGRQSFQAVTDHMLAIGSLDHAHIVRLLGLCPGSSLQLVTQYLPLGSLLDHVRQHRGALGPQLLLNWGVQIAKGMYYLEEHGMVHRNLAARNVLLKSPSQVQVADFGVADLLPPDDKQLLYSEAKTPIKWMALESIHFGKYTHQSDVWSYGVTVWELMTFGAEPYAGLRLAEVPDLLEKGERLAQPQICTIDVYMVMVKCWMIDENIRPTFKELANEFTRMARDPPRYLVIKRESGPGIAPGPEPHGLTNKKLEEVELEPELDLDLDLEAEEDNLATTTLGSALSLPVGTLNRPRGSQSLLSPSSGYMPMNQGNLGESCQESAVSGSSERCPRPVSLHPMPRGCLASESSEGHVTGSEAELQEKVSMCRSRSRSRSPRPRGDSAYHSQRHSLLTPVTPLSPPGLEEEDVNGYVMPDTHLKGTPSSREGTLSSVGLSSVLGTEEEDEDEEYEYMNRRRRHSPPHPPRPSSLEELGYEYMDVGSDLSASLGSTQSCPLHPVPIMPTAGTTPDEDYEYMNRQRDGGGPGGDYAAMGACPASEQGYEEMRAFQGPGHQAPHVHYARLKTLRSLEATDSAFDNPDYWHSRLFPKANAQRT

Compound COc1cc2ncnc(Nc3ccc(F)c(Cl)c3)c2cc1NC(=O)/C=C/CN1CCCCC1 [DACOMITINIB ANHYDROUS] has an IC50 (NCI-H3255 [1]) of 7 nM, an IC50 (cells [2]) of 119 nM and an IC50 (HCC827 [3]) of 2 nM. The IC50 (cells [4]) was 930 nM, the IC50 (HCC4006) was 4 nM and the IC50 (PC-9) was 2 nM. It also gave an IC50 (cells [5]) of 275 nM, an IC50 (BaF3 [6]) of under 1 nM and an IC50 (BaF3 [7]) of 2 nM. It also gave an IC50 (BaF3 [8]) of 1.6 nM, an IC50 (BaF3 [9]) of 1.9 nM and an IC50 (BaF3 [10]) of 1.4 nM. The IC50 (BaF3 [11]) was 2.6 nM, the IC50 (BaF3 [12]) was 230 nM and the IC50 (BaF3 [13]) was 1.2 nM. For the same compound, the IC50 (BaF3 [14]) was 140 nM, the IC50 (BaF3 [15]) was 330 nM and the IC50 (BaF3 [16]) was 240 nM. It also gave an IC50 (BaF3 [17]) of 160 nM, an IC50 (BaF3 [18]) of 270 nM and an IC50 (BaF3 [19]) of 300 nM. The Activity (NCI-H3255GR) was “Active”, the Activity (NCI-H3255 [20]) was “Active” and the inhibition [21] was “Active”. The IC50 (NCI-H3255 [22]) was 7 nM, the IC50 (NCI-H3255 [23]) was 137 nM and the IC50 (NCI-H3255 [24]) was 1620 nM. It also gave an IC50 (NCI-H3255 [25]) of 1570 nM, an IC50 (HCC827 [26]) of 2 nM and an IC50 (HCC827 [27]) of 3 nM. The IC50 (HCC827 [28]) was 14 nM, the IC50 (HCC827 [29]) was 61 nM and the IC50 (HCC827 [30]) was 2 nM. The IC50 (HCC827 [31]) was 83 nM, the Activity (HCC827 [32]) was “Active” and the Activity (HCC827 [33]) was “Active”. For the same compound, the inhibition (NIH3T3 [34]) was “Active”, the inhibition (NIH3T3 [35]) was “Active” and the inhibition (NIH3T3 [36]) was “Active”. For the same compound, the inhibition (NIH3T3 [37]) was “Active” and the inhibition (HCC827 [38]) was “Active”.

Reference: ChEMBL document CHEMBL5661976 (Cancer Res, 2007)
